Here are results for 23 compounds from ChEMBL document CHEMBL1122004, “alpha-Adrenergic agents. 2. Synthesis and alpha 1-agonist activity of 2-aminotetralins” (J Med Chem, 1982).

Assay [1] can be described thus: Alpha-1 adrenergic receptor activation causing vasoconstriction in the isolated rabbit ear artery. The format is functional, tissue-based. The note with it: Oryctolagus cuniculus. The procedure, abridged: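 Isolated rabbit ear artery segments with cocaine 2×10^-6 g/mL present throughout to block neuronal uptake. A cumulative norepinephrine curve (10^-8 to 3×10^-6 M) is run first to set the maximum response. After washout, a cumulative test-drug curve is run, stepping concentration once the response is stable. EC50 = concentration giving 50% of the NE maximum.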

Assay [2] concerns the target Adrenergic receptor alpha-1 (Homo sapiens) (UniProt P35348+P25100+P35368). In words: Dissociation constant for Alpha-1-adrenergic receptor was determined before and after addition of phentolamine. As to conditions: Oryctolagus cuniculus. The gist of the method:
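Rabbit ear artery with cocaine 2×10^-6 g/mL. After cumulative NE and test-drug curves and washout, phentolamine 10^-7 M is superfused for 30 min of equilibration. NE and test-drug curves are then repeated. K_B for phentolamine = [phentolamine]/((EC50 with phentolamine / EC50 without) − 1).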

Some results are limits rather than exact numbers.

Usually EC50 stands for the concentration at which the effect is half-maximal. The low end stands for a more potent agent, the high end for a less potent agent.

Take `COc1ccc(SC)c2c1CC(N(C)C)CC2` (stereo not drawn): the concentration for a half-maximal effect (EC50) in assay [1] came out at 0.014 µM. Further, the Kb in assay [2] came to 0.009 µM.

The compound `CCNC1CCc2c(SC)ccc(OC)c2C1` (stereo not drawn) came in with an EC50 in assay [1] of 0.026 µM.

Compound `NC1CCc2ccccc2C1` (stereo not drawn) yielded an EC50 in assay [1] greater than 30 µM.

Take `CCNC1CCc2c(N)ccc(OC)c2C1` (stereo not drawn): in assay [1], the EC50 was 5.3 µM.

As to `CCNC1CCc2ccc(OC)c(OC)c2C1` (stereo not drawn), the EC50 in assay [1] is greater than 10 µM.

In turn, `CCNC1CCc2c(OC)ccc(I)c2C1` (stereo not drawn) had an EC50 in assay [1] of 0.064 µM. In addition, the Kb in assay [2] was determined as 0.012 µM.

`CCNC1CCc2c(OC)ccc(OC)c2C1` (stereo not drawn): the EC50 in assay [1] was 0.081 µM. In assay [2], the Kb amounted to 0.008 µM.

Compound `COc1ccc(Cl)c2c1CCC(N)C2` (stereo not drawn) came in with an EC50 in assay [1] of 0.23 µM. In addition, in assay [2], the Kb was 0.013 µM.

`CCNC1CCc2c(OC)ccc(SC)c2C1` (stereo not drawn) had an EC50 in assay [1] of 0.14 µM. Also, in assay [2], the Kb was 0.016 µM.

Regarding `CCCNC1CCc2c(OC)ccc(OC)c2C1` (stereo not drawn), it took 1.1 µM to reach a half-maximal effect in assay [1] (EC50). Also, the Kb in assay [2] was determined as 0.018 µM.

The compound `COc1ccc(OC)c2c1CCC(N(C)C)C2` (stereo not drawn) displayed an EC50 in assay [1] of 0.081 µM. For the same compound, in assay [2], the Kb was 0.015 µM.

The compound `COc1cccc2c1CCC(N)C2` (stereo not drawn) came in with a concentration giving a half-maximal response (EC50) in assay [1] of 2.2 µM. This compound also gave a Kb in assay [2] of 0.007 µM.

In assay [1], `NC[C@H](O)c1ccc(O)c(O)c1` [NOREPINEPHRINE] yielded an EC50 of 0.15 µM.

The compound `COc1cccc2c1CC(N)CC2` (stereo not drawn) registered a concentration giving a half-maximal response (EC50) in assay [1] of 1.7 µM. This compound registered a Kb in assay [2] of 0.012 µM.

With `COc1ccc(OC)c(C(O)C(C)N)c1` (stereo not drawn) [METHOXAMINE], a half-maximal effect in assay [1] (EC50) was put at 0.72 µM. Besides, in assay [2], the Kb was found to be 0.011 µM.

`CCNC1CCc2c(OC)ccc(Cl)c2C1` (stereo not drawn) came in with an EC50 in assay [1] of 0.064 µM. Also, in assay [2], the Kb turned out to be 0.014 µM.

`COc1ccc(SC)c2c1CC(N)CC2` (stereo not drawn) displayed an EC50 in assay [1] of 0.012 µM. Also, in assay [2], the Kb was found to be 0.005 µM.

Regarding `COc1ccc(OC)c2c1CCC(N)C2` (stereo not drawn), in assay [1], the EC50 was found to be 0.12 µM. This compound also showed a Kb in assay [2] of 0.006 µM.

Take `CCNC1CCc2c(Sc3ccccc3)ccc(OC)c2C1` (stereo not drawn): the midpoint of the response in assay [1], the EC50, lay at 0.7 µM.

`CNC1CCc2c(OC)ccc(OC)c2C1` (stereo not drawn) registered an EC50 in assay [1] of 0.086 µM. For the same compound, the Kb in assay [2] turned out to be 0.011 µM.

For `CCNC1CCc2c(I)ccc(OC)c2C1` (stereo not drawn), the concentration giving a half-maximal response (EC50) in assay [1] was determined as 0.021 µM. Further, in assay [2], the Kb came to 0.011 µM.

Regarding `COc1cc2c(cc1OC)CC(N)CC2` (stereo not drawn), the half-maximal effective concentration (EC50) in assay [1] is greater than 10 µM.

`Cc1ccc(C)c2c1CCC(N)C2` (stereo not drawn) yielded an EC50 in assay [1] of 10 µM.
